Data from ChEMBL document CHEMBL4715715, “Synthesis and biological evaluation of arylcinnamide linked combretastatin-A4 hybrids as tubulin polymerization inhibitors and apoptosis inducing agents” (Bioorg Med Chem Lett, 2016).

Key:
MCF7 [1] = experiment: Antiproliferative activity against human MCF7 cells assessed as cell growth inhibition measured after 48 hrs by SRB assay; type: functional
Summary of the method: (§1)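 Sulforhodamine B (SRB) cell-staining assay across a panel of human cancer lines. Growth inhibition is reported as GI50.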

DU-145 = experiment: Antiproliferative activity against human DU-145 cells assessed as cell growth inhibition measured after 48 hrs by SRB assay; type: functional; summary of the method: as §1
HOP-62 = experiment: Antiproliferative activity against human HOP-62 cells assessed as cell growth inhibition measured after 48 hrs by SRB assay; type: functional; summary of the method: as §1
HeLa = experiment: Antiproliferative activity against human HeLa cells assessed as cell growth inhibition measured after 48 hrs by SRB assay; type: functional; summary of the method: as §1
K562 = experiment: Antiproliferative activity against human K562 cells assessed as cell growth inhibition measured after 48 hrs by SRB assay; type: functional; summary of the method: as §1
SK-OV-3 = experiment: Antiproliferative activity against human SK-OV-3 cells assessed as cell growth inhibition measured after 48 hrs by SRB assay; type: functional; summary of the method: as §1
COLO 205 = experiment: Antiproliferative activity against human COLO 205 cells assessed as cell growth inhibition measured after 48 hrs by SRB assay; type: functional; summary of the method: as §1
MIA PaCa-2 = experiment: Antiproliferative activity against human MIA Paca-2 cells assessed as cell growth inhibition measured after 48 hrs by SRB assay; type: functional; summary of the method: as §1
MCF7 [2] = experiment: Cell cycle arrest in human MCF7 cells assessed as accumulation at sub-G1 phase at 50 nM measured after 48 hrs by propidium iodide staining based flow cytometry (reference value: 2.4 %); type: functional
Summary of the method: (§2)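 MCF-7 cells were treated at 50 and 100 nM for 48 h. Cell-cycle phase distribution (sub-G1, G0/G1, S, G2/M %) was read by flow cytometry against untreated control.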

MCF7 [3] = experiment: Cell cycle arrest in human MCF7 cells assessed as accumulation at G0/G1 phase at 50 nM measured after 48 hrs by propidium iodide staining based flow cytometry (reference value: 85.3 %); type: functional; summary of the method: as §2
MCF7 [4] = experiment: Cell cycle arrest in human MCF7 cells assessed as accumulation at S phase at 50 nM measured after 48 hrs by propidium iodide staining based flow cytometry (reference value: 3.1 %); type: functional; summary of the method: as §2
MCF7 [5] = experiment: Cell cycle arrest in human MCF7 cells assessed as accumulation at G2/M phase at 50 nM measured after 48 hrs by propidium iodide staining based flow cytometry (reference value: 8.44 %); type: functional; summary of the method: as §2
Sus scrofa = species: Sus scrofa; experiment: Inhibition of porcine brain tubulin polymerization at 3 uM measured after 1 hr in presence of GTP by fluorescence assay relative to control; type: tissue-based
Summary of the method: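 Tubulin polymerization was followed by fluorescence (excitation 360 nm, emission 420 nm) for 1 h at 37 °C. Compounds were at 3 μM final, with and without compound. Values are mean ± SD of two experiments done in triplicate.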

[6] = Inhibition of porcine brain tubulin polymerization measured after 1 hr in presence of GTP by fluorescence assay; type: tissue-based, Sus scrofa
Summary of the method: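 Tubulin assembly followed by the rise in fluorescence (ex 360 nm, em 420 nm) over 1 h at 37 °C. Compounds tested at a final 3 μM with a reference control. IC50 defined as the concentration inhibiting 50% of tubulin assembly. Mean ± SD of two experiments in triplicate.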

MCF7 [7] = experiment: Induction of apoptosis in human MCF7 cells assessed as early apoptotic cells at 50 nM measured after 48 hrs by annexinV-FITC/propidium iodide staining based flow cytometry (reference value: 4.4 %); type: functional
Summary of the method: (§3)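 MCF-7 cells were treated at 50 and 100 nM for 48 h. Annexin V-FITC/PI dual staining was read by flow cytometry. Cells were quadrant-gated as UL, UR, LL and LR, with untreated control alongside.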

MCF7 [8] = experiment: Induction of apoptosis in human MCF7 cells assessed as necrotic cells at 50 nM measured after 48 hrs by annexinV-FITC/propidium iodide staining based flow cytometry (reference value: 0.1 %); type: functional; summary of the method: as §3
MCF7 [9] = experiment: Induction of apoptosis in human MCF7 cells assessed as live cells at 50 nM measured after 48 hrs by annexinV-FITC/propidium iodide staining based flow cytometry (reference value: 95 %)
MCF7 [10] = experiment: Induction of apoptosis in human MCF7 cells assessed as late apoptotic cell population at 50 nM measured after 48 hrs by Annexin V-FITC/PI staining based flow cytometry (reference value: 1 %)
MCF7 [11] = experiment: Induction of apoptosis in human MCF7 cells assessed as early apoptotic cell population at 50 nM measured after 48 hrs by Annexin V-FITC/PI staining based flow cytometry (reference value: 0.7 %)
MCF7 [12] = experiment: Induction of apoptosis in human MCF7 cells assessed as late apoptotic cells at 50 nM measured after 48 hrs by annexinV-FITC/propidium iodide staining based flow cytometry (reference value: 0.6 %)

GI50 (MCF7 [1]) [nM]	GI50 (DU-145) [nM]	GI50 (HeLa) [µM]	GI50 (K562) [nM]	GI50 (SK-OV-3) [µM]	GI50 (COLO 205) [µM]	GI50 (MIA PaCa-2) [µM]	SMILES	GI50 (HOP-62) [nM]	Activity (MCF7 [2]) [%]	Activity (MCF7 [3]) [%]	Activity (MCF7 [4]) [%]	Activity (MCF7 [5]) [%]	inhibition (Sus scrofa) [%]	IC50 [6] [nM]	Activity (MCF7 [7]) [%]	Activity (MCF7 [8]) [%]	live cells (MCF7 [9]) [%]	Activity (MCF7 [10]) [%]	Activity (MCF7 [11]) [%]	late apoptotic cells (MCF7 [12]) [%]
95	117	15.9	23700	1.8	> 100	46.3	COc1ccc(/C=C/C(=O)Nc2c(/C=C\c3cc(OC)c(OC)c(OC)c3)ccc(OC)c2O)cc1O	17100	–	–	–	–	–	–	–	–	–	–	–	–
66	83	24	23500	47.5	67.6	78.1	COc1ccc(/C=C\c2cc(OC)c(OC)c(OC)c2)c(NC(=O)/C=C/c2ccc(F)cc2)c1O	43000	–	–	–	–	–	–	–	–	–	–	–	–
50	79	0.091	89	0.097	0.089	14.3	COc1ccc(/C=C/C(=O)Nc2c(/C=C\c3cc(OC)c(OC)c(OC)c3)ccc(OC)c2O)cc1N	44	–	–	–	–	–	–	–	–	–	–	–	–
60	72	0.09	93	0.096	0.098	0.098	COc1cc(/C=C/C(=O)Nc2c(/C=C\c3cc(OC)c(OC)c(OC)c3)ccc(OC)c2O)ccc1O	79	–	–	–	–	–	–	–	–	–	–	–	–
83	85	0.0787	91	0.082	18	0.098	C=CCOc1cccc(/C=C/C(=O)Nc2c(/C=C\c3cc(OC)c(OC)c(OC)c3)ccc(OC)c2O)c1	60	–	–	–	–	–	–	–	–	–	–	–	–
95	75	0.099	96	7.9	0.096	23.5	COc1cc(/C=C/C(=O)Nc2c(/C=C\c3cc(OC)c(OC)c(OC)c3)ccc(OC)c2O)ccc1[N+](=O)[O-]	84	–	–	–	–	–	–	–	–	–	–	–	–
59500	> 100000	18.1	98	17.6	> 100	93.9	COc1cccc(/C=C/C(=O)Nc2c(/C=C\c3cc(OC)c(OC)c(OC)c3)ccc(OC)c2O)c1	65400	–	–	–	–	–	–	–	–	–	–	–	–
74	85	0.09	82	0.094	0.086	0.097	COc1cc(/C=C/C(=O)Nc2c(/C=C\c3cc(OC)c(OC)c(OC)c3)ccc(OC)c2O)ccc1N	31	–	–	–	–	–	–	–	–	–	–	–	–
55500	54100	38.8	24900	62.6	> 100	> 100	COc1ccc(/C=C\c2cc(OC)c(OC)c(OC)c2)c(NC(=O)/C=C/c2ccc(Cl)cc2)c1O	79400	–	–	–	–	–	–	–	–	–	–	–	–
19400	64700	49.2	46800	52.6	> 100	> 100	COc1ccc(/C=C/C(=O)Nc2c(/C=C\c3cc(OC)c(OC)c(OC)c3)ccc(OC)c2O)cc1[N+](=O)[O-]	71300	–	–	–	–	–	–	–	–	–	–	–	–

SMILES	GI50 (MCF7 [1]) [nM]	GI50 (DU-145) [nM]	GI50 (HeLa) [µM]	GI50 (K562) [nM]	GI50 (SK-OV-3) [µM]	GI50 (COLO 205) [µM]	GI50 (MIA PaCa-2) [µM]	GI50 (HOP-62) [nM]	Activity (MCF7 [2]) [%]	Activity (MCF7 [3]) [%]	Activity (MCF7 [4]) [%]	Activity (MCF7 [5]) [%]	inhibition (Sus scrofa) [%]	IC50 [6] [nM]	Activity (MCF7 [7]) [%]	Activity (MCF7 [8]) [%]	live cells (MCF7 [9]) [%]	Activity (MCF7 [10]) [%]	Activity (MCF7 [11]) [%]	late apoptotic cells (MCF7 [12]) [%]
C#CCOc1cccc(/C=C/C(=O)Nc2c(/C=C\c3cc(OC)c(OC)c(OC)c3)ccc(OC)c2O)c1	11600	96400	> 100	> 100000	> 100	> 100	> 100	> 100000	–	–	–	–	–	–	–	–	–	–	–	–
COc1ccc(/C=C\c2cc(OC)c(OC)c(OC)c2)c(NC(=O)/C=C/c2ccc(C(F)(F)F)cc2)c1O	83700	> 100000	> 100	58000	> 100	> 100	> 100	> 100000	–	–	–	–	–	–	–	–	–	–	–	–
COc1ccc(/C=C\c2cc(OC)c(OC)c(OC)c2)c(NC(=O)/C=C/c2cccc(O)c2)c1O	63	70	0.0949	94	0.097	13.4	0.098	82	–	–	–	–	–	–	–	–	–	–	–	–
COc1ccc(/C=C\c2cc(OC)c(OC)c(OC)c2)cc1O [COMBRETASTATIN A4]	33	46	0.008	31	31.6	0.025	–	150	2.71	56.19	1.43	37.41	72.2	1480	30.2	0.5	65.7	24.5	3.6	3.6
COc1ccc(/C=C\c2cc(OC)c(OC)c(OC)c2)c(NC(=O)/C=C/c2cc(OC)c(OC)c(OC)c2)c1O	79	95	14.9	28000	20.9	76	64.5	24800	–	–	–	–	–	–	–	–	–	–	–	–
COc1ccc(/C=C\c2cc(OC)c(OC)c(OC)c2)c(NC(=O)/C=C/c2ccc([N+](=O)[O-])cc2)c1O	72	85	15.7	97	17	10.3	40.8	61	–	–	–	–	–	–	–	–	–	–	–	–
